This is an account of results in ChEMBL document CHEMBL1122765, “Cyclic melanotropins. 5. Importance of the C-terminal tripeptide (Lys-Pro-Val)” (1984).

Bridge positions count the residues as written; N and C are the ends. Peptide text beside a SMILES is read from it.

The species named for one assay is Mus musculus. The assay can be described thus: Adenylate cyclase activity in vitro in the membrane fraction from S-91 mouse melanoma tumors activity measured relative to alpha-MSH. It counts as functional, cell membranes. The method in brief:
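Particulate membrane fraction from S-91 (Cloudman) melanoma tumors grown in […] mice. Adenylate cyclase measured as conversion of [α-³²P]ATP to [³²P]cAMP, with cAMP isolated and detected by the Salomon method. Potency relative to α-MSH from parallel dose–response curves.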

For the next assay, the system named is Anolis carolinensis. Briefly: Ability to stimulate melanosome dispersion in vitro in the lizard skin activity measured relative to alpha-MSH. The class given is functional. The method in brief: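 Anolis carolinensis skin in vitro; melanosome dispersion read as skin darkening. Test solutions serially diluted from a 10⁻⁴ M stock. n = 6 skins per point, mean ± SE. Relative potency versus α-MSH taken from parallel dose–response curves over the linear range.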

Another assay deals with Lithobates pipiens. The assay can be described thus: Ability to stimulate melanosome dispersion in vitro in the frog skin activity measured relative to alpha-MSH. It counts as functional. Summed up:
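Rana pipiens skin in vitro; melanosome dispersion read as skin darkening. Test solutions made by serial dilution from a 10⁻⁴ M stock. n = 6 or more skins per point, mean ± SE. Potency relative to α-MSH derived from parallel dose–response curves over the linear portion.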

In the case of `CC(=O)N[C@H]1CSSC[C@@H](C(N)=O)NC(=O)[C@H](Cc2c[nH]c3ccccc23)NC(=O)[C@@H](CCCN=C(N)N)NC(=O)[C@H](Cc2ccccc2)NC(=O)[C@@H](Cc2c[nH]cn2)NC(=O)[C@H](CCC(=O)O)NC1=O`, the Relative potency in the assay filed under Mus musculus turned out to be 0.016.
On the same count and under the same terms, under `CC(=O)N[C@H]1CSSC[C@@H](C(=O)N[C@@H](CCCCN)C(N)=O)NC(=O)[C@H](Cc2c[nH]c3ccccc23)NC(=O)[C@@H](CCCN=C(N)N)NC(=O)[C@H](Cc2ccccc2)NC(=O)[C@@H](Cc2c[nH]cn2)NC(=O)[C@H](CCC(=O)O)NC1=O` stands 0.16.
In the case of `CC(=O)N[C@@H](CO)C(=O)N[C@@H](Cc1ccc(O)cc1)C(=O)N[C@@H](CO)C(=O)N[C@H]1CSSC[C@@H](C(=O)N[C@@H](CCCCN)C(=O)N2CCC[C@H]2C(=O)N[C@H](C(N)=O)C(C)C)NC(=O)[C@H](Cc2c[nH]c3ccccc23)NC(=O)[C@H](CCCN=C(N)N)NC(=O)[C@H](Cc2ccccc2)NC(=O)[C@H](Cc2c[nH]cn2)NC(=O)[C@H](CCC(=O)O)NC1=O` (Ac-SYSCEHFRWCKPV-NH2; disulfide 4-10), the Relative potency is on record as 2 with Anolis carolinensis and 10 in the assay with Lithobates pipiens.
For `CC(=O)N[C@H]1CSSC[C@@H](C(=O)N[C@@H](CCCCN)C(=O)N2CCC[C@H]2C(N)=O)NC(=O)[C@H](Cc2c[nH]c3ccccc23)NC(=O)[C@H](CCCN=C(N)N)NC(=O)[C@H](Cc2ccccc2)NC(=O)[C@H](Cc2c[nH]cn2)NC(=O)[C@H](CCC(=O)O)NC1=O`, in that order: 1.5 and 10.
Consider `CSCC[C@H](NC(C)=O)C(=O)N[C@@H](CCC(=O)O)C(=O)N[C@@H](Cc1c[nH]cn1)C(=O)N[C@@H](Cc1ccccc1)C(=O)N[C@@H](CCCN=C(N)N)C(=O)N[C@@H](Cc1c[nH]c2ccccc12)C(=O)NCC(N)=O`, for which the Relative potency in the assay with Anolis carolinensis was found to be 0.03; in the assay with Lithobates pipiens, 0.0007; in the assay listed under Mus musculus it was 0.03.
As for `CC(=O)N[C@H]1CSSC[C@@H](C(=O)N[C@@H](CCCCN)C(=O)N2CCC[C@H]2C(N)=O)NC(=O)[C@H](Cc2c[nH]c3ccccc23)NC(=O)[C@H](CCCN=C(N)N)NC(=O)[C@@H](Cc2ccccc2)NC(=O)[C@H](Cc2c[nH]cn2)NC(=O)[C@H](CCC(=O)O)NC1=O`, the Relative potency in the assay on Anolis carolinensis turned out to be 6; in the assay with Lithobates pipiens it was 20.
As to `CC(=O)N[C@H]1CSSC[C@@H](C(=O)N[C@@H](CCCCN)C(N)=O)NC(=O)[C@H](Cc2c[nH]c3ccccc23)NC(=O)[C@H](CCCN=C(N)N)NC(=O)[C@H](Cc2ccccc2)NC(=O)[C@H](Cc2c[nH]cn2)NC(=O)[C@H](CCC(=O)O)NC1=O`, the Relative potency with Anolis carolinensis is recorded as 0.07; in the assay on Lithobates pipiens it was 0.16.
For `CC(=O)N[C@H]1CSSC[C@@H](C(=O)N[C@@H](CCCCN)C(=O)N2CCC[C@H]2C(=O)N[C@H](C(N)=O)C(C)C)NC(=O)[C@H](Cc2c[nH]c3ccccc23)NC(=O)[C@H](CCCN=C(N)N)NC(=O)[C@H](Cc2ccccc2)NC(=O)[C@H](Cc2c[nH]cn2)NC(=O)[C@H](CCC(=O)O)NC1=O`, in that order: 0.6 and 30.
For `CC(=O)N[C@H]1CSSC[C@@H](C(N)=O)NC(=O)[C@H](Cc2c[nH]c3ccccc23)NC(=O)[C@H](CCCN=C(N)N)NC(=O)[C@H](Cc2ccccc2)NC(=O)[C@H](Cc2c[nH]cn2)NC(=O)[C@H](CCC(=O)O)NC1=O`, in that order: 0.003 and 0.06.
As to `CC(=O)N[C@H]1CSSC[C@@H](C(=O)N[C@@H](CCCCN)C(=O)N2CCC[C@@H]2C(N)=O)NC(=O)[C@H](Cc2c[nH]c3ccccc23)NC(=O)[C@@H](CCCN=C(N)N)NC(=O)[C@H](Cc2ccccc2)NC(=O)[C@@H](Cc2c[nH]cn2)NC(=O)[C@H](CCC(=O)O)NC1=O`, in the assay listed under Mus musculus, the Relative potency amounted to 1.4.
The same measure, in the same setting: with `CC(=O)N[C@H]1CSSC[C@@H](C(=O)N[C@@H](CCCCN)C(=O)N2CCC[C@@H]2C(=O)N[C@H](C(N)=O)C(C)C)NC(=O)[C@H](Cc2c[nH]c3ccccc23)NC(=O)[C@@H](CCCN=C(N)N)NC(=O)[C@H](Cc2ccccc2)NC(=O)[C@@H](Cc2c[nH]cn2)NC(=O)[C@H](CCC(=O)O)NC1=O` the figure was 1.1.
